EBNA-1 inh: EBNA-1 DNA-binding inhibitors, primary screen, biochemical, fluorescence polarization. AID 1950, 2009. inhibition, % at 14.8 µM. actives 0.34% (n = 300,000); in the data active = inhibition above about 28%
FGF22 binding: binders of human FGF22 protein, primary screen, FGF22 synaptogenesis inhibitor project, biophysical, thermal shift, single point; Fibroblast growth factor 22 (Homo sapiens), Q9HCT0; recombinant FGF22 thermal shift, SYPRO orange fluorescence; percent of sucrose octasulfate shift, DMSO zero; activity (Tm shift, normalised), % at 9.99 µM; actives 1.5% (n = 340,000); AID 651658, 2012;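 active = mean Tm shift, scaled 0 neutral to 100 positive control, at about 1.3% or above, every replicate too, limit read from the data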
Target sequence (Q9HCT0 whole entry, looked up): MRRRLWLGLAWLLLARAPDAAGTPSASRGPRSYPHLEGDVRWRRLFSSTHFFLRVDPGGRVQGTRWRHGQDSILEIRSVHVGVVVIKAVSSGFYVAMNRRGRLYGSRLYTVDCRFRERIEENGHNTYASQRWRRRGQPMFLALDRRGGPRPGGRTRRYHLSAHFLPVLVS
NS3 helicase inh: inhibitors of HCV NS3 helicase, primary screen, biochemical, Cy5 molecular beacon fluorescence; inhibition, % at 10.9 µM; actives 0.56% (n = 290,000); AID 1800, 2009; NS3 helicase DNA unwinding;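 active = inhibition above the mean of all tested compounds plus 3 SD, set per campaign, cut at about 35% in these data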;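 note: 0% = DMSO wells and 100% = thioflavine S control wells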
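System: NS3 helicase fragment of HCV / Schedule: 1 h at 25 °C / Control set: DMSO alone as 0% and 110 µM thioflavine S as 100% / Reagent: Cy5/quencher beacon DNA duplex and ATP to start / Technique: Cy5 fluorescence / Replication: singlicate / Evaluation: % inhibition of end-to-start signal ratio versus controls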
FID counter: compounds displacing fluorescent DNA intercalator, primary screen, artefact control for HCV NS3 helicase inhibitor project, biochemical, FID fluorescence. AID 1845, 2009. actives 0.17% (n = 290,000). DNA fluorescent intercalator displacement. inhibition, % at 7.9 µM; in the data active = inhibition above about 37%;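 note: 0% = vehicle and 100% = reference compound; higher means more ethidium bromide displaced from hairpin DNA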
NR3A LBD binder: binders of NR3A ligand-binding domain, primary screen, biophysical, differential scanning fluorimetry, uHTS; Glutamate receptor ionotropic, NMDA 3A (GRIN3A) ligand-binding domain; NR3A LBD differential scanning fluorimetry, Tm shift; 0% = protein alone, 100% = glycine-bound protein; Tm shift relative to glycine control, % at 25 µM; actives 2.5% (n = 340,000);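 active = melting temperature shift of at least 10% of the positive control shift, at one fixed dose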
ZTA DNA inh: ZTA (EBV) inhibition in EBNA-1 counter-screen. actives 0.15% (n = 320,000). inhibition, % at 11 µM. AID 2234. ZTA-DNA binding, fluorescence polarization; in the data active = inhibition above about 33%
Target sequence (P03206 whole entry, looked up): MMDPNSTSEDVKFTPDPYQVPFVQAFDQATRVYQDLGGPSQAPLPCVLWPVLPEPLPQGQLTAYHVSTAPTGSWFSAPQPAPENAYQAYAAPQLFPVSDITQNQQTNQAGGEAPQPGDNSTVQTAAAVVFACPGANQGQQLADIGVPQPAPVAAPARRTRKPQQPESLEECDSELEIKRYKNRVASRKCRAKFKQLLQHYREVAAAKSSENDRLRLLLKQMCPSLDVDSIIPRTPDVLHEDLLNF
Active calls of the source: *; . = no result shown. Rows were chosen to be rich in hits. Some 3.6% of all compounds tested hit in one or more screens of this group.

SMILES | EBNA-1 inh | FGF22 binding | NS3 helicase inh | FID counter | NR3A LBD binder | ZTA DNA inh
CC(=O)c1ccc(-c2ccc(C(=O)Nc3nc(-c4ccccn4)cs3)o2)cc1 | . | 0 | . | . | 11* | .
C/C(N)=C(/C#N)C(=O)CSc1nnc(-c2ccccc2)n1C | 3 | 0 | -6 | -5 | -1 | 6
CCN(CC(=O)NCc1ccc(F)cc1)C(=O)COc1ccc(C)c(C)c1 | -8 | . | 21 | -17 | -8 | -12
Cc1ccc(NC(=O)Nc2nnc(-c3ccncc3)s2)cc1C | -8 | 1 | -4 | -21 | 9 | -2
Cc1c(C(=O)O)cccc1-c1ccc(/C=C2/NC(=O)N(c3ccccc3)C2=O)o1 | 5 | 1 | 11 | -20 | 1 | -15
NC(=S)n1[nH]c(-c2ccc([N+](=O)[O-])cc2)c(N=Nc2ccc(O)cc2)c1=O | 0 | . | -3 | 1 | 27* | 3
CCOC(=O)c1cc(-c2ccccc2)nn1CC1CC(c2ccc(OC)cc2)=NO1 (configuration not stated) | . | 0 | . | . | 13* | .
CS(=O)(=O)N1CCN(CCN2C(=O)c3cccc4cccc(c34)C2=O)CC1 | -5 | 45* | -1 | -2 | -2 | 8
C[C@H]1CN([C@@H](C)CO)C(=O)c2cccc(NS(=O)(=O)c3cccs3)c2O[C@@H]1CN(C)S(=O)(=O)c1cn(C)cn1 | . | 0 | . | . | . | .
C[C@H]1CN([C@@H](C)CO)C(=O)c2cc(C3=CCCC3)cnc2O[C@H]1CN(C)S(=O)(=O)c1cn(C)cn1 | . | 0 | . | . | . | .
CCOC(=O)C(=CNc1ccccc1Cl)C(=O)OCC | . | 0 | 1 | -20 | 7 | .
CCOC(=O)c1c(-c2ccccc2)csc1NC(=O)/C(C#N)=C\c1ccc(O)c(OC)c1 | . | 0 | . | . | 18* | .
COc1ccc(NC(=O)C2=C(C)NC(=S)NC2c2ccc(O)c(OC)c2)cc1 (configuration not stated) | 4 | 0 | 1 | 13 | 2 | -2
CCCOc1ccc(Cl)cc1/C=C1/C(=O)ON=C1C | -21 | 0 | 10 | -2 | 4 | -16
COc1ccc(CN(C)C[C@H]2Oc3c(NC(=O)C4CCOCC4)cccc3C(=O)N([C@@H](C)CO)C[C@@H]2C)cc1 | . | 0 | . | . | . | .
C=CCn1c(SCC(=O)N(C)C2CCS(=O)(=O)C2)nnc1-c1ccccc1 (configuration not stated) | 0 | 0 | . | . | -1 | -1
O=C(NCC1OCCc2ccccc21)c1ccc(NC(=O)c2cccc(Br)c2)cc1 (configuration not stated) | 30* | . | -7 | -4 | 28* | -12
Cc1ccc(SCCC(=O)Nc2c(C)n(C)n(-c3ccccc3)c2=O)cc1 | 1 | . | 3 | -14 | -1 | 1
CNC[C@@H]1OCCCC[C@@H](C)Oc2ccc(NS(=O)(=O)c3ccccc3)cc2C(=O)N([C@@H](C)CO)C[C@@H]1C | . | 0 | . | . | . | .
C[C@@H]1CN([C@H](C)CO)C(=O)c2cc(C3=CCCC3)cnc2O[C@H]1CN(C)C(=O)CN(C)C | . | 0 | . | . | . | .
O=C(CCC(=O)OCC(=O)c1ccc(F)cc1)NC1CCCCC1 | -17 | . | 3 | -9 | -1 | 3
CCOc1ccc(S(=O)(=O)Nc2ccc(C(=O)NNC(=O)c3ccncc3)cc2)cc1 | 5 | 0 | . | . | 1 | 2
COc1c(C(=O)NNC(=O)c2ccccc2)csc1Br | 8 | 0 | -7 | -2 | 12* | -4
CCOCc1[nH]c(=S)[nH]c(=O)c1Cc1ccc(OCC)cc1 | 7 | 43* | 5 | -23 | -2 | -2
O=C(NCCCCNC(=O)c1ccccn1)c1ccccn1 | -12 | 43* | 2 | 2 | 1 | 12
SMILES | EBNA-1 inh | FGF22 binding | NS3 helicase inh | FID counter | NR3A LBD binder | ZTA DNA inh
COC(=O)c1ccc(N2C(=O)CC(SCC(=O)Nc3ccc(OC)cc3)C2=O)cc1 (configuration not stated) | 13 | 0 | 12 | -16 | 7 | -1
CC1CCCC(NC(=O)COC(=O)c2ccccc2Sc2ccccc2C#N)C1C (configuration not stated) | 17 | 0 | -9 | -1 | 16* | 11
CCC(=O)N[C@@H]1CC[C@H](CCNS(=O)(=O)c2ccc(Cl)cc2)O[C@@H]1CO | . | 0 | . | . | . | .
CCCCNC(=O)C1(C)CCCCN1C(=O)c1csnn1 (configuration not stated) | . | 44* | . | . | . | .
O=C(Nc1c2c(nc3ccccc13)CCCC2)c1ccccc1Cl | -1 | 44* | 2 | -11 | -2 | 8
O=C(C[C@H]1C[C@@H]2c3cc(NC(=O)NC4CCCC4)ccc3O[C@@H]2[C@H](CO)O1)NCCc1ccccc1 | . | 0 | . | . | . | .
Cc1ccc2nc(C)cc(N/N=C/c3ccccc3O)c2c1 | -10 | 0 | -2 | -9 | -5 | -33
CC(C)(C)c1nc(SCC(=O)N2CC(=O)Nc3ccccc32)c2ccccc2n1 | 3 | 44* | 12 | 0 | -2 | -11
CCCCCC(=O)NC(=S)Nc1cccc(C(C)=O)c1 | 6 | 44* | 5 | -19 | 1 | 6
CCCC(=O)Nc1ccc2c(c1)C(=O)N(C)[C@@H]1CC[C@H](CC(=O)NCC3CC3)O[C@@H]1CO2 | . | 0 | . | . | . | .
C[C@@H]1CN([C@H](C)CO)C(=O)c2cc(NC(=O)Nc3ccc(C(F)(F)F)cc3)ccc2O[C@H]1CN(C)S(=O)(=O)c1ccccc1 | . | 0 | . | . | 22* | .
Nc1c2c(nc3ccc(Br)cc13)N(c1ccccc1)CC2 | -11 | . | 9 | 8 | 10* | 4
Cc1cc(O)c(-c2cc(C(=O)Nc3cccnc3)[nH]n2)cc1C | 22 | 0 | -6 | -1 | 27* | 4
CC1CCN(S(=O)(=O)c2ccc(NC(=O)C3CCCCC3C(=O)O)cc2)CC1 (configuration not stated) | . | . | . | . | 11* | .
C[C@@H]1CN([C@@H](C)CO)C(=O)Cc2cc(NC(=O)Nc3cccc4ccccc34)ccc2O[C@@H]1CN(C)Cc1ccc(C(F)(F)F)cc1 | . | 0 | . | . | 13* | .
C[C@@H]1CCCCO[C@H](CN(C)C(=O)Nc2ccc(F)cc2)[C@@H](C)CN([C@@H](C)CO)C(=O)c2cc(NC(=O)Nc3ccc(C(F)(F)F)cc3)ccc2O1 | . | 1 | . | . | . | .
CC1Oc2ccccc2N(CC(=O)NCc2ccc3c(c2)OCO3)C1=O (configuration not stated) | 13 | 43* | 6 | -5 | -1 | -4
COc1ccc(-c2csc(Nc3ccc(S(=O)(=O)Nc4cc(C)on4)cc3)n2)cc1C | 4 | 44* | 10 | -31 | 4 | 12
O=c1ccn([C@@H]2O[C@H](CNCc3ccc(-c4cc(C(F)(F)F)ccc4Cl)o3)[C@@H](O)[C@H]2O)c(=O)[nH]1 | . | 0 | . | . | 17* | .
CCC(C(=O)OCC(=O)Nc1ccc(SC(F)F)cc1)c1ccccc1 (configuration not stated) | . | 1 | 7 | -3 | 12* | .
Cc1ccccc1S(=O)(=O)N[C@H]1CC[C@@H](CCn2cc(-c3ccccc3)nn2)O[C@@H]1CO | . | 0 | . | . | . | .

Compound activity as filed in PubChem BioAssay.
